Reference: ChEMBL document CHEMBL1147467, “Design and synthesis of oxadiazolidinediones as inhibitors of plasminogen activator inhibitor-1” (Bioorg Med Chem Lett, 2004)

Tests used:
[1] = biological target: T1, Plasminogen activator inhibitor 1 (Homo sapiens, UniProt P05121); assay: Inhibitory activity against plasminogen activator inhibitor-1
[2] = biological target: T1, Plasminogen activator inhibitor 1; assay: In vitro concentration required for inhibition of tissue type plasminogen activator by plasminogen activator inhibitor-1 at concentration 25 um
Method in brief: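 Recombinant human PAI-1 (140 nM) preincubated 1 h at room temperature with compound (1-100 µM final, ≤0.2% DMSO) in pH 6.6 buffer. Recombinant human tPA (70 nM; PAI-1:tPA 2:1) then added for 30 min, followed by the chromogenic tPA substrate Spectrozyme-tPA, with A405 read at 0 and 60 min.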
Target sequence in this assay (P05121 whole entry): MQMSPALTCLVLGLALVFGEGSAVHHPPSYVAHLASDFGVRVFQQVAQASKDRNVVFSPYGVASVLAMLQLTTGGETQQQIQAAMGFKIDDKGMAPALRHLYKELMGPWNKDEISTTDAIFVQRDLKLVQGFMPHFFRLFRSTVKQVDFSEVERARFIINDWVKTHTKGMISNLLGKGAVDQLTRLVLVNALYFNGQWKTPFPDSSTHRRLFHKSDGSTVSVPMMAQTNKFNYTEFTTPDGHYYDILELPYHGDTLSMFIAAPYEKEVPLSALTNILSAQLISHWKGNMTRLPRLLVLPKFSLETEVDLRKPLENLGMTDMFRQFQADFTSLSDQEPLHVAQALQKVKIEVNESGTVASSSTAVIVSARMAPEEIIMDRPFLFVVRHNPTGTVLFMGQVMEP

[3] = biological target: T1, Plasminogen activator inhibitor 1; assay: In vitro inhibition of plasminogen activator inhibitor-1 at concentration 25 um
Target sequence in this assay (P05121 whole entry, looked up): as the sequence (P05121 whole entry) above

Structure (SMILES)	IC50 [1] [µM]	IC50 [2] [µM]	also measured
CC(/C=C/c1ccc(OCc2cccc(C(F)(F)F)c2)cc1)n1oc(=O)[nH]c1=O (centres undefined)	5.8		
C/C(=C\Cn1oc(=O)[nH]c1=O)c1cccc(COc2cc(C(F)(F)F)cc(C(F)(F)F)c2)c1		5.29	
O=c1[nH]c(=O)n(C(CCc2ccc(OCc3cccc(Cl)c3)cc2)c2ccccc2)o1 (centres undefined)	0.68		
C/C(=C\Cn1oc(=O)[nH]c1=O)c1cccc(OCc2cccc(C)c2)c1			inhibition [3]: 37%
CCCC/C(=C\Cn1oc(=O)[nH]c1=O)c1cccc(Oc2cc(Cl)cc(Cl)c2)c1	1.9		
O=c1[nH]c(=O)n(C/C=C/c2cc(OCc3ccc(Cl)cc3)cc(OCc3ccc(Cl)cc3)c2)o1		2.1	
C/C(=C\Cn1oc(=O)[nH]c1=O)c1cccc(OCc2ccccc2-c2ccccc2)c1		2.3	
CCCCC(CCn1oc(=O)[nH]c1=O)c1cccc(Oc2cccc(C)c2)c1 (centres undefined)	2.2		
CC(/C=C/c1ccc(OCc2ccc(Cl)c(Cl)c2)cc1)n1oc(=O)[nH]c1=O (centres undefined)	6.1		
O=c1[nH]c(=O)n(C(CCc2ccc(OCc3cc(C(F)(F)F)cc(C(F)(F)F)c3)cc2)c2ccccc2)o1 (centres undefined)	0.39		
O=c1[nH]c(=O)n(C/C=C/c2cc(OCc3ccc(Cl)c(Cl)c3)ccc2Cl)o1		3.8	
C/C(=C\Cn1oc(=O)[nH]c1=O)c1cccc(OCc2cc(C(F)(F)F)cc(C(F)(F)F)c2)c1		9.4	
O=c1[nH]c(=O)n(C/C=C/c2cc(OCc3ccc(C(F)(F)F)cc3)cc(OCc3ccc(C(F)(F)F)cc3)c2)o1		2.5	
O=c1[nH]c(=O)n(C/C=C/c2ccc(OCc3cc(C(F)(F)F)cc(C(F)(F)F)c3)cc2)o1	14.9		
C/C(=C\Cn1oc(=O)[nH]c1=O)c1cccc(OCc2ccccc2)c1			inhibition [3]: 24%
C/C(=C\Cn1oc(=O)[nH]c1=O)c1cccc(OCc2ccccn2)c1		24	
C/C(=C/Cn1oc(=O)[nH]c1=O)c1cccc(COc2cc(C(F)(F)F)cc(C(F)(F)F)c2)c1		7.2	
CC/C(=C\Cn1oc(=O)[nH]c1=O)c1ccc(OCc2cc(C(F)(F)F)cc(C(F)(F)F)c2)cc1	9		
COc1cc(/C=C/Cn2oc(=O)[nH]c2=O)ccc1OCc1ccc(Cl)c(Cl)c1		3.22	
